This is an account of results in ChEMBL document CHEMBL1126160, “Synthesis and structure-activity relationships of 7-diazabicycloalkylquinolones, including danofloxacin, a new quinolone antibacterial agent for veterinary medicine” (J Med Chem, 1992).

In one data set the test system is Phocaeicola vulgatus. As to the kind of experiment: In vitro antibacterial activity against anaerobically grown Bacteroides vulgatus (78D029). In kind it is functional. In short, it runs like this:
(§1)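 Agar dilution MICs. Anaerobic strains were tested on tryptose agar with 5% bovine blood and incubated 48 h at 39 °C in an anaerobe chamber under N2/CO2/H2 (80:10:10).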

In another data set the test system is Clostridium perfringens. Put plainly: microbe, parasite or virus in culture. In kind it is functional.
In another data set the test system is Trueperella pyogenes. As to the kind of experiment: In vitro antibacterial activity against anaerobically grown Actinomyces pyogenes (14D002). In kind it is functional. In short, it runs like this: as §1
Data set [1] deals with Actinobacillus pleuropneumoniae. Put plainly: In vitro antibacterial activity against anaerobically grown Actinobacillus pleuropneumoniae ([…]). Type of data set: functional. The procedure, abridged:
as §1

The nature of data set [2]: In vitro evaluation for antibacterial activity against anaerobically grown Treponema hyodysenteriae (94A007). Type of data set: functional. The following applies: Brachyspira hyodysenteriae.
In data set [3] the test system is Bordetella bronchiseptica. As to the kind of experiment: In vitro antibacterial activity against aerobically grown Bordetella bronchiseptica (73A009). In kind it is functional. The procedure, abridged: (§2)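 Agar dilution MICs. Aerobic strains were tested on brain heart infusion agar and incubated aerobically at 37 °C for 18–20 h.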
Data set [4] has as its system Escherichia coli. As to the kind of experiment: In vivo protective dose was evaluated against Escherichia coli (51A266) in mouse(sc). In kind it is functional. Conditions: read-out: PD50. The procedure, abridged: (§3)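 Female CF-1 mice (15 g), groups of 10, challenged ip with 0.5 mL bacterial suspension (P. multocida 59A006 or E. coli 51A266 at 3.0 × 10^8 cfu/mL; S. choleraesuis 58B010 at 8.5 × 10^2 cfu/mL). Drug given sc or po at 30 min, 4 h and 24 h after challenge; survival recorded at 96 h; PD50 by probit analysis.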

The test system of data set [5] is Pasteurella multocida. As to the kind of experiment: In vivo protective dose was evaluated against Pasteurella multocida (59A006) in mouse(sc). In kind it is functional. The following applies: read-out: PD50. The procedure, abridged: as §3
For data set [6], the system named is Salmonella enterica. Put plainly: In vitro antibacterial activity against Aerobically grown Salmonella choleraesuis (58B015). In kind it is functional.
The next data set has as its system Staphylococcus aureus. Put plainly: In vitro antibacterial activity against aerobically grown Staphylococcus aureus (54B004). Type of data set: functional. In short, it runs like this:
as §2

Data set [7] in a line: In vitro antibacterial activity against Aerobically grown Pasteurella haemolytica (59B018). In kind it is functional. Conditions: Mannheimia haemolytica. The procedure, abridged: as §2
For data set [8], the system named is Escherichia coli. Put plainly: Escherichia coli DNA cleavage endpoint value which is the minimum amount required (in micro g/mL) to induce detectable cleavage of supercoiled pBR322 substrate to linear form (gyrase). Type of data set: functional. Conditions: read-out: MIC. In short, it runs like this: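 DNA gyrase A and B subunits were purified from E. coli overproducers. About 2 units of holoenzyme were incubated with pBR322 in Tris-HCl pH 7.5 containing MgCl2, spermidine, DTT, 0.2 mM ATP, BSA and tRNA. Drug was added as 2-fold serial dilutions, and reactions ran for 60 min at 25 °C. Reactions were stopped with SDS and proteinase K, then run on agarose and stained with ethidium. The endpoint was the lowest concentration giving detectable linear DNA.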

Data set [9] relates to Escherichia coli. As to the kind of experiment: In vitro antibacterial activity against aerobically grown Escherichia coli (51A538). In kind it is functional. The procedure, abridged: as §2
For data set [10], the system named is Pasteurella multocida. Put plainly: In vitro antibacterial activity against Aerobically grown Pasteurella multocida (59A006). In kind it is functional. In short, it runs like this: as §2
Data set [11] concerns Pasteurella multocida. As to the kind of experiment: In vivo protective dose was evaluated Pasteurella multocida (59A006) in mouse(sc). Type of data set: functional. The following applies: read-out: PD50. In short, it runs like this: as §3
Data set [12] has as its system Salmonella enterica. Put plainly: In vitro antibacterial activity against aerobically grown Salmonella choleraesuis (58B015). Type of data set: functional.
In data set [13] the test system is Pasteurella multocida. As to the kind of experiment: In vitro antibacterial activity against aerobically grown Pasteurella multocida (59A006). In kind it is functional. In short, it runs like this:
as §2

Data set [14] in a line: Compound was evaluated for aqueous solubility at pH 7.2. Conditions: buffer.

In brackets after ≈: the same amount, converted by molar mass.

Turning to `CCn1cc(C(=O)O)c(=O)c2cc(F)c(N3C[C@@H]4C[C@H]3CN4C)cc21`, the MIC against Phocaeicola vulgatus is over 3.13 µg/mL; against Clostridium perfringens, 0.2 µg/mL (≈ 0.579 µM); against Trueperella pyogenes, over 3.13 µg/mL; in [1], 0.78 µg/mL (≈ 2.26 µM); in data set [2], 1.56 µg/mL (≈ 4.52 µM); in [3], 1.56 µg/mL (≈ 4.52 µM). The MIC against Salmonella enterica [6] was found to be 0.39 µg/mL (≈ 1.13 µM); in the data set with Staphylococcus aureus it was 0.39 µg/mL (≈ 1.13 µM); in data set [7], 0.39 µg/mL (≈ 1.13 µM); in the data set with Escherichia coli [9], 0.2 µg/mL (≈ 0.579 µM); against Pasteurella multocida [10] it was 0.1 µg/mL (≈ 0.29 µM). Besides, the figures for the ED50 with Escherichia coli [4] and in the data set on Pasteurella multocida [5] were 1.45 mg/kg and 1.35 mg/kg, respectively. Also, the minimum concentration inducing gyrase-mediated DNA cleavage in the data set on Escherichia coli [8] was determined as 3.12 µg/mL.

As for `CN1C[C@H]2C[C@@H]1CN2c1cc2c(cc1F)c(=O)c(C(=O)O)cn2C1CC1`, the MIC was found to be 3.13 µg/mL (≈ 8.76 µM) with Phocaeicola vulgatus; 0.2 µg/mL (≈ 0.56 µM) in the data set with Clostridium perfringens; 3.13 µg/mL (≈ 8.76 µM) against Trueperella pyogenes; 0.05 µg/mL (≈ 0.14 µM) in data set [1]; 1.56 µg/mL (≈ 4.37 µM) in data set [2]; 1.56 µg/mL (≈ 4.37 µM) in data set [3]. Moreover, the MIC was 0.1 µg/mL (≈ 0.28 µM) against Salmonella enterica [12]; 0.39 µg/mL (≈ 1.09 µM) with Staphylococcus aureus; 0.02 µg/mL (≈ 0.056 µM) against Pasteurella multocida [13]; 0.05 µg/mL (≈ 0.14 µM) in data set [7]; 0.05 µg/mL (≈ 0.14 µM) against Escherichia coli [9]. The ED50 in the data set on Pasteurella multocida [11] came out at 0.22 mg/kg. Besides, the minimum concentration inducing gyrase-mediated DNA cleavage with Escherichia coli [8] turned out to be 0.19 µg/mL.

`O=C(O)c1cn(C2CC2)c2cc(N3CCN4CCCC3C4)c(F)cc2c1=O` (stereo not drawn): the MIC in the data set on Phocaeicola vulgatus was determined as 0.78 µg/mL (≈ 2.1 µM); against Clostridium perfringens, 0.2 µg/mL (≈ 0.538 µM); in the data set on Trueperella pyogenes, 3.13 µg/mL (≈ 8.43 µM); in [1], 0.02 µg/mL (≈ 0.0538 µM); in data set [2], 0.2 µg/mL (≈ 0.538 µM); in data set [3], 0.78 µg/mL (≈ 2.1 µM). For the same compound, the MIC in the data set with Salmonella enterica [12] is 0.05 µg/mL (≈ 0.135 µM); against Staphylococcus aureus, 0.1 µg/mL (≈ 0.269 µM); against Pasteurella multocida [13], 0.002 µg/mL (≈ 0.00538 µM); in data set [7], 0.02 µg/mL (≈ 0.0538 µM); against Escherichia coli [9], 0.05 µg/mL (≈ 0.135 µM). For the same compound, the ED50 is 0.31 mg/kg in the data set with Escherichia coli [4] and 0.15 mg/kg in the data set with Pasteurella multocida [5]. Moreover, the minimum concentration inducing gyrase-mediated DNA cleavage in the data set with Escherichia coli [8] stood at 0.78 µg/mL.

`O=C(O)c1cn(C2CC2)c2cc(N3C[C@@H]4C[C@H]3CN4)c(F)cc2c1=O`: the MIC against Phocaeicola vulgatus was over 3.13 µg/mL; against Clostridium perfringens, 0.1 µg/mL (≈ 0.291 µM); with Trueperella pyogenes, 3.13 µg/mL (≈ 9.12 µM); in data set [1], 0.1 µg/mL (≈ 0.291 µM); in [2] it was 1.56 µg/mL (≈ 4.54 µM); in [3], over 1.56 µg/mL. Further, the MIC in the data set with Salmonella enterica [12] was 0.05 µg/mL (≈ 0.146 µM); in the data set on Staphylococcus aureus it was 1.56 µg/mL (≈ 4.54 µM); in the data set on Pasteurella multocida [13], 0.2 µg/mL (≈ 0.582 µM); in data set [7], 0.2 µg/mL (≈ 0.582 µM); in the data set on Escherichia coli [9], 0.1 µg/mL (≈ 0.291 µM). Moreover, the ED50 was found to be 0.92 mg/kg with Escherichia coli [4] and 0.2 mg/kg in the data set with Pasteurella multocida [5]. Further, the concentration in solution in [14] (solubility) was 77 µg/mL (≈ 224 µM). For the same compound, the minimum concentration inducing gyrase-mediated DNA cleavage in the data set on Escherichia coli [8] is 0.39 µg/mL.

Turning to `CCn1cc(C(=O)O)c(=O)c2cc(F)c(N3CCN4CCCC3C4)cc21` (stereo not drawn), the MIC in the data set on Phocaeicola vulgatus is 3.13 µg/mL (≈ 8.71 µM); against Clostridium perfringens it was 0.39 µg/mL (≈ 1.09 µM); against Trueperella pyogenes, over 3.13 µg/mL; in data set [1] it was 0.05 µg/mL (≈ 0.139 µM); in data set [2], 0.39 µg/mL (≈ 1.09 µM); in [3], over 1.56 µg/mL. The MIC amounted to 0.2 µg/mL (≈ 0.556 µM) with Salmonella enterica [12]; 0.39 µg/mL (≈ 1.09 µM) in the data set with Staphylococcus aureus; 0.02 µg/mL (≈ 0.0556 µM) with Pasteurella multocida [13]; 0.1 µg/mL (≈ 0.278 µM) in data set [7]; 0.2 µg/mL (≈ 0.556 µM) with Escherichia coli [9]. Also, the results for the ED50 in the data set on Escherichia coli [4] and in the data set with Pasteurella multocida [5] were 1.36 mg/kg and 0.71 mg/kg, respectively. Moreover, the minimum concentration inducing gyrase-mediated DNA cleavage in the data set on Escherichia coli [8] stood at 3.12 µg/mL.

Turning to `CN1C2CC[C@@H]1CCN(c1cc3c(cc1F)c(=O)c(C(=O)O)cn3C1CC1)C2`, the MIC is 3.13 µg/mL (≈ 8.12 µM) in the data set with Phocaeicola vulgatus; 0.2 µg/mL (≈ 0.519 µM) against Clostridium perfringens; 3.13 µg/mL (≈ 8.12 µM) with Trueperella pyogenes; 0.2 µg/mL (≈ 0.519 µM) in data set [1]; 1.56 µg/mL (≈ 4.05 µM) in data set [2]; over 1.56 µg/mL in data set [3]. For the same compound, the MIC in the data set with Salmonella enterica [12] turned out to be 0.39 µg/mL (≈ 1.01 µM); against Staphylococcus aureus, 0.39 µg/mL (≈ 1.01 µM); against Pasteurella multocida [13], 0.05 µg/mL (≈ 0.13 µM); in data set [7], 0.2 µg/mL (≈ 0.519 µM); in the data set with Escherichia coli [9], 0.39 µg/mL (≈ 1.01 µM). Also, the ED50 with Pasteurella multocida [5] turned out to be 0.43 mg/kg. Besides, in the data set with Escherichia coli [8], the minimum concentration inducing gyrase-mediated DNA cleavage stood at 3.12 µg/mL.
